12 compounds from ChEMBL document CHEMBL1165898, “Novel chromeno [2,3-b]-pyrimidine derivatives as potential anti-microbial agents” (2010) can be followed below.

Each structure is given as a SMILES string. Values after ≈ are worked out from the molar mass of the structure shown. Active and inactive are the calls of the source. No cut-off for these calls is given here.

For assay [1], the system named is Staphylococcus aureus. In words: Antibacterial activity against Staphylococcus aureus after 16 hrs by serial dilution method. Format: functional.
Assay [2] has as its system Bacillus subtilis. The assay can be described thus: Antibacterial activity against Bacillus subtilis after 16 hrs by serial dilution method. It counts as functional.
Assay [3] has as its system Escherichia coli. The assay can be described thus: Antibacterial activity against Escherichia coli after 16 hrs by serial dilution method. It counts as functional.
The test system of assay [4] is Pseudomonas aeruginosa. The assay can be described thus: Antibacterial activity against Pseudomonas aeruginosa at 1.6125 to […] after 16 hrs by serial dilution method. It counts as functional, organism-based. In short, it runs like this:
(§1)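 Tube broth dilution MIC in trypticase soya broth. Colonies from a fresh plate were grown 6 h at 37 °C, adjusted to […] with sterile PBS (10⁸ cfu/mL), then diluted 10³-fold in broth to 10⁵ cfu/mL. Compounds were serially diluted across six tubes per organism and 1 mL inoculum was added. Inoculum-only and broth-only controls were run. Incubation was 16 h at 37 °C. MIC was read as no visible growth.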

Assay [5] concerns Staphylococcus aureus. In words: Antibacterial activity against Staphylococcus aureus at 1.6125 to […] after 16 hrs by serial dilution method. Format: functional, organism-based. A digest of the protocol:
as §1

Assay [6] has as its system Bacillus subtilis. In words: Antibacterial activity against Bacillus subtilis at 1.6125 to […] after 16 hrs by serial dilution method. Format: functional, organism-based. In short, it runs like this: as §1
In assay [7] the test system is Escherichia coli. In words: Antibacterial activity against Escherichia coli at 1.6125 to […] after 16 hrs by serial dilution method. It counts as functional, organism-based. A digest of the protocol: as §1
Assay [8] relates to Pseudomonas aeruginosa. In words: Antibacterial activity against Pseudomonas aeruginosa after 16 hrs by serial dilution method. Format: functional. In short, it runs like this:
as §1

Consider `Clc1ccc(CNc2ncnc3c2Cc2ccccc2O3)cc1`, for which the MIC is 1.61 µg/mL (≈ 4.98 µM) against Staphylococcus aureus [1], 1.61 µg/mL (≈ 4.98 µM) against Bacillus subtilis [2] and 50 µg/mL (≈ 154 µM) in the assay with Escherichia coli [3]. The MIC entry in the assay on Pseudomonas aeruginosa [4] was “inactive”.
For the compound `c1ccc(CNc2ncnc3c2Cc2ccccc2O3)cc1`, the MIC was found to be 1.61 µg/mL (≈ 5.57 µM) with Staphylococcus aureus [1], 1.61 µg/mL (≈ 5.57 µM) against Bacillus subtilis [2] and 25 µg/mL (≈ 86.4 µM) in the assay on Escherichia coli [3]. The MIC entry in the assay with Pseudomonas aeruginosa [4] is “inactive”.
In the case of `Nc1ncnc2c1Cc1ccccc1O2`, the MIC result with Staphylococcus aureus [5], with Bacillus subtilis [6], with Escherichia coli [7] and in the assay with Pseudomonas aeruginosa [4] was “inactive” in each case.
`Cc1ccc(C)c(Nc2ncnc3c2Cc2ccccc2O3)c1`: the MIC against Staphylococcus aureus [1] and against Bacillus subtilis [2] was 1.61 µg/mL (≈ 5.32 µM) each time. Also, the MIC entry in the assay with Escherichia coli [7] and in the assay on Pseudomonas aeruginosa [4] was “inactive” each time.
As for `c1ccc2c(c1)Cc1c(NC34CC5CCCC(C3)C5C4)ncnc1O2` (stereo not drawn), the MIC result in the assay on Staphylococcus aureus [5] and with Bacillus subtilis [6] was “inactive” throughout. Also, the MIC against Escherichia coli [3] and in the assay on Pseudomonas aeruginosa [8] was 50 µg/mL (≈ 150 µM) in each case.
The compound `Cc1ccc(Nc2ncnc3c2Cc2ccccc2O3)cc1F` gave an MIC against Staphylococcus aureus [1] of 50 µg/mL (≈ 163 µM). The MIC result with Bacillus subtilis [6], in the assay with Escherichia coli [7] and with Pseudomonas aeruginosa [4] was “inactive” throughout.
On to `c1ccc(CN2CCC(Nc3ncnc4c3Cc3ccccc3O4)CC2)cc1`, for which the MIC with Staphylococcus aureus [1] was determined as 1.61 µg/mL (≈ 4.33 µM); in the assay with Bacillus subtilis [2], 1.61 µg/mL (≈ 4.33 µM); in the assay with Escherichia coli [3], 3.12 µg/mL (≈ 8.39 µM). Further, the MIC entry in the assay on Pseudomonas aeruginosa [4] was “inactive”.
`Cc1cc(C(F)(F)F)ccc1Nc1ncnc2c1Cc1ccccc1O2`: the MIC result with Staphylococcus aureus [5], in the assay with Bacillus subtilis [6], with Escherichia coli [7] and with Pseudomonas aeruginosa [4] was “inactive” each time.
Take `Cc1cnc(Nc2ncnc3c2Cc2ccccc2O3)s1`: the MIC result in the assay on Staphylococcus aureus [5], in the assay on Bacillus subtilis [6] and in the assay with Escherichia coli [7] was “inactive” each time. Besides, the lowest concentration to inhibit growth with Pseudomonas aeruginosa [8] (MIC) was 25 µg/mL (≈ 84.4 µM).
As to `Clc1ccc(Nc2ncnc3c2Cc2ccccc2O3)c(Cl)c1`, the MIC entry in the assay on Staphylococcus aureus [5], in the assay with Bacillus subtilis [6], in the assay with Escherichia coli [7] and with Pseudomonas aeruginosa [4] was “inactive” each time.
On to `c1ccc2c(c1)Cc1c(Nc3cccc4ccccc34)ncnc1O2`, for which the minimal inhibitory concentration (MIC) in the assay on Staphylococcus aureus [1] and in the assay on Bacillus subtilis [2] was 1.61 µg/mL (≈ 4.96 µM) each time. Besides, the MIC entry in the assay with Escherichia coli [7] and in the assay on Pseudomonas aeruginosa [4] was “inactive” throughout.
As to `CO/N=C(\C(=O)N[C@@H]1C(=O)N2C(C(=O)O)=C(CSc3nc(=O)c(O)nn3C)CS[C@H]12)c1csc(N)n1` [CEFTRIAXONE], the MIC against Staphylococcus aureus [1] came out at 3.12 µg/mL (≈ 5.63 µM); against Bacillus subtilis [2], 1.61 µg/mL (≈ 2.91 µM); with Escherichia coli [3], 1.61 µg/mL (≈ 2.91 µM); with Pseudomonas aeruginosa [8] it was 1.61 µg/mL (≈ 2.91 µM).
